# Reference: ChEMBL document CHEMBL3259701, “Siderophore receptor-mediated uptake of lactivicin analogues in gram-negative bacteria” (J Med Chem, 2014)
# Key:
# Pseudomonas aeruginosa [1] = assay: Ratio of MIC for Pseudomonas aeruginosa PAO1 harboring siderophore receptor fptA mutant to MIC for wild type Pseudomonas aeruginosa PAO1 in medium containing low-Fe by CLSI broth microdilution method; type: functional
# Method in brief: (§1)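 Ratio of strain MIC to PAO1 MIC. Both MICs were obtained by CLSI broth microdilution in iron-depleted modified Mueller Hinton broth. A shift greater than 4× versus the parent was read as the deleted receptor(s) taking part in uptake.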
# [2] = molecular target: Penicillin-binding protein 1A (Pseudomonas aeruginosa PAO1, UniProt Q07806); assay: Displacement of fluorescent Bocillin FL from N-terminal His tagged Pseudomonas aeruginosa PAO1 PBP1a (residues 36 to 822) expressed in Escherichia coli BL21 (Gold cells)
# Sequence of Penicillin-binding protein 1A (Q07806 whole entry, the tested form may be a part): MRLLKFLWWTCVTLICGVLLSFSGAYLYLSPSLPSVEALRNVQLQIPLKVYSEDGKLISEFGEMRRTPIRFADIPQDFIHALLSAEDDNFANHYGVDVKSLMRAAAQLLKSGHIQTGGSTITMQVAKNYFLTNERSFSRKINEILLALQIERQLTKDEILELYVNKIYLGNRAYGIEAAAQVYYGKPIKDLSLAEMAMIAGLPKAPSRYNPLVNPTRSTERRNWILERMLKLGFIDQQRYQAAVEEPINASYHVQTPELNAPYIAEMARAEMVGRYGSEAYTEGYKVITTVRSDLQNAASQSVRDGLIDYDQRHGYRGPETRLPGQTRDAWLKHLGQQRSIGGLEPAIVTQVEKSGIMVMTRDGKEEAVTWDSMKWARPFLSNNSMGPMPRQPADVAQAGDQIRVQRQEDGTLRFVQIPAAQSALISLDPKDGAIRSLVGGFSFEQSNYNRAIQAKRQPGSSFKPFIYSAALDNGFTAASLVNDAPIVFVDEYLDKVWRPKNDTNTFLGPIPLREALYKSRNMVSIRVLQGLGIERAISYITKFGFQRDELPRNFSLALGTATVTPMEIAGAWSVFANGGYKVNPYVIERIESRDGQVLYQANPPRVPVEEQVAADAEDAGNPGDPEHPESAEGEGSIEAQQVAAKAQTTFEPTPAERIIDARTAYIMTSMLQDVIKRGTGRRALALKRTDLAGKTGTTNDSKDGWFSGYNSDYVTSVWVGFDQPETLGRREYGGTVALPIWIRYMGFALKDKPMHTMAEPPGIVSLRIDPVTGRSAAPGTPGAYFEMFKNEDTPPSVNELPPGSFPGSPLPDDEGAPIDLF
# Pseudomonas aeruginosa [3] = assay: Ratio of MIC for Pseudomonas aeruginosa PAO1 harboring siderophore receptor pirA mutant to MIC for wild type Pseudomonas aeruginosa PAO1 in medium containing low-Fe by CLSI broth microdilution method; type: functional; method in brief: as §1
# Pseudomonas aeruginosa [4] = assay: Ratio of MIC for Pseudomonas aeruginosa PAO1 harboring siderophore receptor piuA and pfeA double mutant to MIC for wild type Pseudomonas aeruginosa PAO1 in medium containing aztreonam and low-Fe by CLSI broth microdilution method; type: functional
# Pseudomonas aeruginosa [5] = assay: Ratio of MIC for Pseudomonas aeruginosa PAO1 harboring siderophore receptor pirA mutant to MIC for wild type Pseudomonas aeruginosa PAO1 in medium containing aztreonam and low-Fe by CLSI broth microdilution method; type: functional
# Pseudomonas aeruginosa [6] = assay: Antibacterial activity against Pseudomonas aeruginosa PAO1 harboring siderophore receptor piuA and pfeA double mutant in medium containing low-Fe by CLSI broth microdilution method; type: functional
# Method in brief: (§2)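 MIC by CLSI broth microdilution in a modified Mueller Hinton broth depleted of iron to mimic the low-iron in vivo environment. Tested against PAO1 and isogenic strains lacking one or more siderophore receptors.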
# Pseudomonas aeruginosa [7] = assay: Ratio of MIC for Pseudomonas aeruginosa PAO1 harboring siderophore receptor fpvA mutant to MIC for wild type Pseudomonas aeruginosa PAO1 in Mueller-Hinton broth medium by CLSI broth microdilution method; type: functional
# Method in brief: (§3)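 Receptor-deficient PAO1 strain MIC divided by parent PAO1 MIC. Both MICs were obtained by CLSI broth microdilution in standard Mueller Hinton broth. A shift greater than 4× was taken to indicate that the deleted receptor(s) take part in drug uptake.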
# Pseudomonas aeruginosa [8] = assay: Antibacterial activity against Pseudomonas aeruginosa PAO1 harboring siderophore receptor piuA mutant in medium containing low-Fe by CLSI broth microdilution method; type: functional; method in brief: as §2
# Pseudomonas aeruginosa [9] = assay: Ratio of MIC for Pseudomonas aeruginosa PAO1 harboring siderophore receptor pirA and pfeA double mutant to MIC for wild type Pseudomonas aeruginosa PAO1 in Mueller-Hinton broth medium by CLSI broth microdilution method; type: functional; method in brief: as §3
# Pseudomonas aeruginosa [10] = assay: Antibacterial activity against Pseudomonas aeruginosa PAO1 harboring siderophore receptor pfeA mutant in medium containing aztreonam and low-Fe by CLSI broth microdilution method; type: functional
# Pseudomonas aeruginosa [11] = assay: Ratio of MIC for Pseudomonas aeruginosa PAO1 harboring siderophore receptor piuA, pfeA and pirA mutant in MHB medium to MIC for harboring siderophore receptor piuA, pfeA and pirA mutant in medium containing low-Fe by CLSI broth microdilution method; type: functional
# Pseudomonas aeruginosa [12] = assay: Antibacterial activity against Pseudomonas aeruginosa PAO1 harboring siderophore receptor piuA and pfeA double mutant in Mueller-Hinton broth medium by CLSI broth microdilution method; type: functional
# Method in brief: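 MIC by CLSI broth microdilution in standard Mueller Hinton broth. Tested against wild-type P. aeruginosa PAO1 and an isogenic panel lacking one or more siderophore receptors.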
# Escherichia coli [13] = assay: Antibacterial activity against Escherichia coli DH5alpha expressing beta-lactamase KPC-3 by CLSI broth microdilution method; type: functional; conditions: DH5[alpha]
# Pseudomonas aeruginosa [14] = assay: Ratio of MIC for Pseudomonas aeruginosa PAO1 harboring siderophore receptor piuA, pfeA and pirA mutant to MIC for wild type Pseudomonas aeruginosa PAO1 in Mueller-Hinton broth medium by CLSI broth microdilution method; type: functional
# Method in brief: (§4)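 Broth microdilution MIC per CLSI in standard Mueller-Hinton broth, run against wild-type P. aeruginosa PAO1 and isogenic PAO1 strains lacking one or more siderophore receptors. Value is the mutant-strain MIC divided by the PAO1 MIC.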
# Pseudomonas aeruginosa [15] = assay: Ratio of MIC for Pseudomonas aeruginosa PAO1 harboring siderophore receptor piuA mutant to MIC for wild type Pseudomonas aeruginosa PAO1 in medium containing low-Fe by CLSI broth microdilution method; type: functional
# Method in brief: (§5)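 CLSI broth microdilution MICs in a modified Mueller-Hinton broth depleted of iron to mimic low in vivo iron. Tested against wild-type PAO1 and isogenic siderophore receptor knockout strains. Reported as the knockout-strain MIC divided by the PAO1 MIC in the same iron-depleted medium.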
# Escherichia coli [16] = assay: Antibacterial activity against Escherichia coli DH5alpha expressing beta-lactamase SHV-12 by CLSI broth microdilution method; type: functional; conditions: DH5[alpha]
# Escherichia coli [17] = assay: Antibacterial activity against Escherichia coli DH5alpha expressing beta-lactamase NDM-1 by CLSI broth microdilution method; type: functional; conditions: DH5[alpha]
# Pseudomonas aeruginosa [18] = assay: Antibacterial activity against Pseudomonas aeruginosa PAO1 harboring siderophore receptor piuA mutant in medium containing aztreonam and low-Fe by CLSI broth microdilution method; type: functional
# Pseudomonas aeruginosa [19] = assay: Ratio of MIC for Pseudomonas aeruginosa PAO1 harboring siderophore receptor pirA and pfeA double mutant to MIC for wild type Pseudomonas aeruginosa PAO1 in medium containing aztreonam and low-Fe by CLSI broth microdilution method; type: functional
# Pseudomonas aeruginosa [20] = assay: Antibacterial activity against Pseudomonas aeruginosa PAO1 harboring siderophore receptor piuA and fptA double mutant in medium containing low-Fe by CLSI broth microdilution method; type: functional; method in brief: as §2
# Pseudomonas aeruginosa [21] = assay: Ratio of MIC for Pseudomonas aeruginosa PAO1 harboring siderophore receptor fptA mutant to MIC for wild type Pseudomonas aeruginosa PAO1 in medium containing aztreonam and low-Fe by CLSI broth microdilution method; type: functional
# Pseudomonas aeruginosa [22] = assay: Antibacterial activity against Pseudomonas aeruginosa PAO1 in medium containing aztreonam and low-Fe by CLSI broth microdilution method; type: functional
# Pseudomonas aeruginosa [23] = assay: Ratio of MIC for Pseudomonas aeruginosa PAO1 harboring siderophore receptor piuA and pirA double mutant to MIC for wild type Pseudomonas aeruginosa PAO1 in Mueller-Hinton broth medium by CLSI broth microdilution method; type: functional; method in brief: as §4
# Pseudomonas aeruginosa [24] = assay: Ratio of MIC for Pseudomonas aeruginosa PAO1 harboring siderophore receptor pfeA mutant to MIC for wild type Pseudomonas aeruginosa PAO1 in medium containing low-Fe by CLSI broth microdilution method; type: functional; method in brief: as §1
# Pseudomonas aeruginosa [25] = assay: Ratio of MIC for Pseudomonas aeruginosa PAO1 harboring siderophore receptor pfeA mutant to MIC for wild type Pseudomonas aeruginosa PAO1 in medium containing aztreonam and low-Fe by CLSI broth microdilution method; type: functional
# Pseudomonas aeruginosa [26] = assay: Ratio of MIC for Pseudomonas aeruginosa PAO1 harboring siderophore receptor piuA, pfeA and pirA mutant to MIC for wild type Pseudomonas aeruginosa PAO1 in medium containing low-Fe by CLSI broth microdilution method; type: functional; method in brief: as §5
# Pseudomonas aeruginosa [27] = assay: Ratio of MIC for Pseudomonas aeruginosa PAO1 harboring siderophore receptor pirA mutant to MIC for wild type Pseudomonas aeruginosa PAO1 in Mueller-Hinton broth medium by CLSI broth microdilution method; type: functional; method in brief: as §3
# Pseudomonas aeruginosa [28] = assay: Antibacterial activity against Pseudomonas aeruginosa PAO1 harboring siderophore receptor piuA and fpvA double mutant in medium containing low-Fe by CLSI broth microdilution method; type: functional; method in brief: as §2
# Escherichia coli [29] = assay: Antibacterial activity against Escherichia coli DH5alpha expressing beta-lactamase TEM-24 by CLSI broth microdilution method; type: functional; conditions: DH5[alpha]
# Pseudomonas aeruginosa [30] = assay: Ratio of MIC for Pseudomonas aeruginosa PAO1 harboring siderophore receptor piuA and pirA double mutant in MHB medium to MIC for Pseudomonas aeruginosa PAO1 harboring siderophore receptor piuA and pirA double mutant in medium containing low-Fe by CLSI broth microdilution method; type: functional
structure (smiles),measurement,setting,value
CC(C)(O/N=C(\C(=O)N[C@H]1CON(C2(C(=O)O)C[C@H](N3C(=O)c4cc(O)c(O)cc4C3=O)C(=O)O2)C1=O)c1csc(N)n1)C(=O)O (stereo not given in full),Ratio,Pseudomonas aeruginosa [1],>=2
same,IC50,[2],30 nM
same,Ratio,Pseudomonas aeruginosa [3],1
same,Ratio,Pseudomonas aeruginosa [4],1
same,Ratio,Pseudomonas aeruginosa [5],1
same,MIC,Pseudomonas aeruginosa [6],0.125 µg/mL
same,Ratio,Pseudomonas aeruginosa [7],32
same,MIC,Pseudomonas aeruginosa [8],0.125 µg/mL
same,Ratio,Pseudomonas aeruginosa [9],1
same,MIC,Pseudomonas aeruginosa [10],4 µg/mL
same,Ratio,Pseudomonas aeruginosa [11],64
same,MIC,Pseudomonas aeruginosa [12],8 µg/mL
same,MIC,Escherichia coli [13],0.03 µg/mL
same,Ratio,Pseudomonas aeruginosa [14],32
same,Ratio,Pseudomonas aeruginosa [15],>=4
same,MIC,Escherichia coli [16],0.015 µg/mL
same,MIC,Escherichia coli [17],0.03 µg/mL
same,MIC,Pseudomonas aeruginosa [18],4 µg/mL
same,Ratio,Pseudomonas aeruginosa [19],1
same,MIC,Pseudomonas aeruginosa [20],0.5 µg/mL
same,Ratio,Pseudomonas aeruginosa [21],1
same,MIC,Pseudomonas aeruginosa [22],4 µg/mL
same,Ratio,Pseudomonas aeruginosa [23],32
same,Ratio,Pseudomonas aeruginosa [24],1
same,Ratio,Pseudomonas aeruginosa [25],1
same,Ratio,Pseudomonas aeruginosa [26],>=8
same,Ratio,Pseudomonas aeruginosa [27],1
same,MIC,Pseudomonas aeruginosa [28],0.25 µg/mL
same,MIC,Escherichia coli [29],0.06 µg/mL
same,Ratio,Pseudomonas aeruginosa [30],64
